Calls of active or inactive are those of the source.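 Rule for the calls: active = EC50 for reversing nicotinamide-shortened yeast lifespan at or below a set limit; inactive = EC50 above that limit.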
What follows are molecules tested on S. cerevisiae DeaD BB579, nicotinamide rescue growth, OD615 48 h (assay: rescue of nicotinamide-suppressed growth of yeast BB579, dose response, yeast lifespan extension project, S. cerevisiae (AID 809)).
In short: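 System – S. cerevisiae DeaD strain BB579 · Buffer or medium – CSMM-D glucose restrictive medium · Times – culture pre-incubation 4 h, then compound exposure 48 h, both 30 °C · Signal – OD615 absorbance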
O=C1OC2(CCCCC2)OC(=O)C1=CNc1nc2ccccc2s1 was tested, and the EC50 was > 10 µM (inactive). CCN1C(=O)C(=Cc2ccc(C)s2)C(=O)N(CC)C1=S was tested, and the EC50 was 3.74 µM. In the case of COC(=O)C1=C(C(=O)OC)C(c2cc(Br)ccc2O)c2sc(=O)[nH]c2S1 (stereo unspecified), the EC50 is reported as 4.75 µM. In the case of CCc1ccc(C(=O)CN2C(=O)NC(C)(CCc3ccccc3)C2=O)cc1 (stereo unspecified), the EC50 is reported as > 10 µM (inactive). CCSc1ccccc1C(=O)n1nnc2ccccc21 showed an EC50 of 7.79 µM. With CCOc1ccc(/C=C/C(=O)c2c(O)c3ccccc3oc2=O)cc1 the EC50 was > 10 µM (inactive). O=C(NC(=S)NNC(=O)c1ccccc1O)c1ccco1 was tested, and the EC50 was 6.02 µM. Cc1c(NC(=O)C(=O)/C=C(/O)c2ccccc2)c(=O)n(-c2ccccc2)n1C was tested, and the EC50 was 4.95 µM. Molecule COc1ccc(C(=O)On2c(-c3ccc(Br)cc3)nc3ccccc3c2=O)cc1 has an EC50 of 3.02 µM. CCn1c(=O)c2ccccc2n2c(SCC(=O)N3CCCc4ccccc43)nnc12 was tested, and the EC50 was > 10 µM (inactive). COc1ccc(CN2CCN(C(=O)COc3cccc(C)c3)CC2)c(OC)c1 was tested, and the EC50 was > 10 µM (inactive). In the case of C=CCN(CC=C)c1nc2ccccc2nc1C(C#N)C(=O)OC(C)C (stereo unspecified), the EC50 is reported as > 10 µM (inactive). In the case of N#Cc1ccc(-c2ccc(OCC(=O)NCCc3ccccc3)cc2)cc1, the EC50 is reported as > 10 µM (inactive). With COc1ccccc1N(CN1CCCC1=O)C(=O)c1c(F)cccc1F the EC50 was > 10 µM (inactive). For O=Cc1cc2ccccc2nc1SCc1ccc(Cl)cc1, the EC50 was 8.27 µM. Work on CCCCC(=Nc1ccccc1OC)C1=C(O)CC(c2ccccc2)CC1=O (stereo unspecified) yielded an EC50 of 4.5 µM. With CCc1ccc(CC2S/C(=C(\C#N)C(C)=O)NC2=O)cc1 (stereo unspecified) the EC50 was > 10 µM (inactive). O=c1cc(-c2ccccc2Cl)oc2ccc([N+](=O)[O-])c(O)c12 gave an EC50 of 7.35 µM. O=C(NC(=S)NNC(=O)c1ccc(Cl)cc1Cl)c1cccnc1 gave an EC50 of 9.35 µM. In the case of O=c1c2ccccc2sn1-c1ccccc1, the EC50 is reported as > 10 µM (inactive). Molecule COc1ccc2c(=O)c3c(=O)n(Cc4ccco4)c(-c4ccc(C)cc4)nc3oc2c1 has an EC50 of 6.81 µM. With COc1ccc(C(=O)Nc2ccc(OCc3ccccc3)cc2)cc1[N+](=O)[O-] the EC50 was > 10 µM (inactive). For CC1(C)CC(=O)c2sc(NS(C)(=O)=O)nc2C1, the EC50 was > 10 µM (inactive). N=c1c2c(-c3ccccc3)c(-c3ccccc3)n(Cc3ccco3)c2ncn1CCCn1ccnc1 showed an EC50 of 9.85 µM. With Cc1ccc2nc(-c3ccc(NC(=O)CSc4ccccc4)cc3)[nH]c2c1 the EC50 was > 10 µM (inactive). C=C(CC)C(=O)c1ccc(OCC(=O)O)c(Cl)c1Cl gave an EC50 of 7.07 µM. With O=C(CS(=O)c1ccc(C(F)(F)F)cc1[N+](=O)[O-])Oc1ccccc1 (stereo unspecified) the EC50 was 5.19 µM. Cc1cc(C)nc(SCc2cc(=O)c(OC(=O)c3ccc(Br)o3)co2)n1 showed an EC50 of 3.26 µM. Work on CC(C)C(C(=O)O)N1C(=O)/C(=C/c2cccn2C)SC1=S (stereo unspecified) yielded an EC50 of 8.05 µM. O=C1c2ccccc2C(=O)N1Cc1nc2ccccc2c(=O)n1-c1ccc(Br)cn1 gave an EC50 of 1.67 µM. CCOC(=O)C1C(=O)C(C(C)=O)C(=O)CC1CC(C)SCC (stereo unspecified) gave an EC50 of 2.06 µM. CC(C)Cc1nn2c(=O)cc(O)nc2s1 gave an EC50 of 8.79 µM. Cc1cc(NS(=O)(=O)c2ccc(CC(C)C)cc2)no1 showed an EC50 of 6.25 µM. For N#Cc1cc(C(=O)c2cc(F)ccc2O)cn(-c2nccs2)c1=O, the EC50 was > 10 µM (inactive). In the case of CCn1ncc(/C=N/NC(=O)c2ccc3c(c2)OCO3)c1C, the EC50 is reported as > 10 µM (inactive). Cc1ccc(-c2nc3ccc(Cl)cc3n2OC(=O)N(C)C)cc1 was tested, and the EC50 was > 10 µM (inactive). O=C(Oc1cc(=O)n2ccccc2n1)c1ccccc1 showed an EC50 of 7.19 µM. CCCCCC(=O)N1CCN(CCN=CC2=C(O)CC(c3ccc(OC)c(OC)c3)CC2=O)CC1 (stereo unspecified) was tested, and the EC50 was > 10 µM (inactive). Cc1ccc(C(=O)C2C(=O)c3ccccc3C2=O)cc1 gave an EC50 of 3.68 µM. CC(C)=C1C(=O)NN(c2ccc(C)c(Cl)c2)C1=O showed an EC50 of 9.85 µM. Cc1ccc(C(=O)OC2=CC(=O)CC(C)(C)C2)cc1 gave an EC50 of 2.94 µM. With CC(=O)N1CCN(CCN=CC2=C(O)CC(c3cccs3)CC2=O)CC1 (stereo unspecified) the EC50 was > 10 µM (inactive). For Cc1cc(C)nc(SCc2cc(=O)c(OC(=O)c3ccco3)co2)n1, the EC50 was > 10 µM (inactive). In the case of COCCCN(C(=S)Nc1cc(Cl)cc(Cl)c1)C(C)c1ccncc1 (stereo unspecified), the EC50 is reported as > 10 µM (inactive). In the case of CCCCC(=Nc1ccc(N)cc1)C1=C(O)C(C(=O)OC)C(C)(C)CC1=O (stereo unspecified), the EC50 is reported as 5.51 µM. With CCCC(=Nc1ccccc1)C1=C(O)C(C(=O)OC)C(C)(C)CC1=O (stereo unspecified) the EC50 was 5.99 µM. In the case of CCCCC(c1nnnn1CC1CCCO1)N1CCN(c2nc3ccccc3s2)CC1 (stereo unspecified), the EC50 is reported as > 10 µM (inactive). With Oc1ccc2ccccc2c1/C=N/c1nccs1 the EC50 was 6.59 µM. With O=Cc1cccn1-c1sc2c(c1C(=O)O)CCCC2 the EC50 was > 10 µM (inactive). CCc1c(C)c(C#N)c2nc3ccccc3n2c1Cl was tested, and the EC50 was > 10 µM (inactive). Work on CCOC(=O)Cc1csc(NC(=O)c2c(O)c3ccccc3n(CC(C)C)c2=O)n1 yielded an EC50 of 9.63 µM. For CCCCCCN1CC(C(=O)OCC)C(=O)C1=O (stereo unspecified), the EC50 was 4.74 µM. With O=C1CC(c2ccccc2)CC(O)=C1C=NCCN1CCNCC1 (stereo unspecified) the EC50 was > 10 µM (inactive). With CC(=O)Oc1ccccc1N1C(=O)c2ccc(C(=O)O)cc2C1=O the EC50 was > 10 µM (inactive). For Cc1cccc(NC(=O)c2c(O)c3cccc4c3n(c2=O)CCC4)n1, the EC50 was 6.87 µM. In the case of O=c1cc(-c2c(F)c(F)c(F)c(F)c2F)oc2c(F)c(F)c(F)c(F)c12, the EC50 is reported as 5.65 µM. For CC(=O)C(C(C)=O)c1c(Cl)c(O)c(O)c2c(C(=O)c3ccccc3)coc12, the EC50 was > 10 µM (inactive). For O=C(Cn1nc(Cl)nc1Cl)c1cc2ccccc2oc1=O, the EC50 was > 10 µM (inactive). O=C1/C(=C\c2cccnc2)CN(Cc2ccccc2)C/C1=C\c1cccnc1 showed an EC50 of 9.63 µM. With Cc1ccc(N2NC(=O)/C(=C\c3cc4c(cc3[N+](=O)[O-])OCO4)C2=O)cc1C the EC50 was > 10 µM (inactive). With CC1(C)Oc2ccccc2OC1(O)c1ccc2ccccc2n1 (stereo unspecified) the EC50 was > 10 µM (inactive). In the case of O=C(Nc1ccc(Br)cn1)c1cccc(-c2cc3ccccc3oc2=O)c1, the EC50 is reported as > 10 µM (inactive). With CC(=Nc1ccc2c(c1)nc(CO)n2C)C1=C(O)CC(C)(C)CC1=O the EC50 was > 10 µM (inactive). With CCc1cc2c(=O)c(Oc3ccccc3)c(C)oc2cc1O the EC50 was > 10 µM (inactive). In the case of Cc1ccc(/C=C2/C(=O)NC(=O)N(CCc3ccc(F)cc3)C2=O)o1, the EC50 is reported as > 10 µM (inactive). Molecule CCCC(=O)C1C(=O)CC(CC(C)SCC)CC1=O (stereo unspecified) has an EC50 of 2.33 µM. With CCCCCCCCn1c(=O)c(C(=O)OCC)c(O)c2ccccc21 the EC50 was 9.18 µM. For CCOc1ccc(/C=C2/C(=O)NC(=O)N(CCc3ccc(F)cc3)C2=O)cc1, the EC50 was > 10 µM (inactive). In the case of CC(C)c1ccc(C2=C(O)c3ccccc3C(=O)C2=O)cc1, the EC50 is reported as > 10 µM (inactive). With COc1cc(/C=C/C(=O)c2c(O)cc(C)oc2=O)cc(OC)c1O the EC50 was > 10 µM (inactive). In the case of CC(=C1C(=O)c2ccccc2C1=O)N1CCN(C/C=C/c2ccccc2)CC1, the EC50 is reported as > 10 µM (inactive). Work on CCOC(=O)CSC1=NC(=O)/C(=C/c2ccc(OC)cc2)S1 yielded an EC50 of 6.43 µM. Work on CCCCSc1nc(O)c(C2OC(=O)c3c2ccc(OC)c3OC)c(=O)n1C (stereo unspecified) yielded an EC50 of 5.79 µM. With O=C(CCC1CCCC1)c1c(O)c2ccccc2oc1=O the EC50 was > 10 µM (inactive). Molecule CCOc1ccc(C(=O)C(CN2CCOCC2)c2ccccc2)cc1 (stereo unspecified) has an EC50 of 7.92 µM. Work on Cc1ccc(C(C2=C(O)CC(C)(C)CC2=O)C2C(=O)CC(C)(C)CC2=O)o1 (stereo unspecified) yielded an EC50 of 6.35 µM. With CCCn1c(C)cc(C(=O)COc2ncnc3sccc23)c1C the EC50 was 5.05 µM. Molecule NC(=S)N/N=C/c1coc2cc(Cl)ccc2c1=O has an EC50 of 4.87 µM. Cc1ccnc(N=Cc2c(O)ccc3oc4c(c23)CCCC4)c1 showed an EC50 of 8.47 µM. COCCOC(=O)/C(=C/c1ccc(OC(=O)c2ccccc2)cc1)C(C)=O gave an EC50 of 4.96 µM. Work on CCOC(=O)/C(=C/c1ccc(OC(=O)c2ccccc2)cc1)C(C)=O yielded an EC50 of 4.96 µM. With Cc1cc(C(=O)CN2C(=O)NC(C)(CC(C)C)C2=O)c(C)n1-c1ccc2c(c1)OCO2 (stereo unspecified) the EC50 was > 10 µM (inactive). CCOC(=O)COc1ccccc1/C=C\[N+](=O)[O-] gave an EC50 of 1.79 µM. CC(c1ccco1)N(C(=O)c1ccccc1NS(=O)(=O)c1cc([N+](=O)[O-])ccc1Cl)c1ccccn1 (stereo unspecified) gave an EC50 of 9.17 µM. In the case of CCCCCCCC(=O)N/N=C(/C)c1c(O)cc(C)oc1=O, the EC50 is reported as > 10 µM (inactive). In the case of CC1=C(C#N)C2C(/C1=N/O)C2(C)C (stereo unspecified), the EC50 is reported as > 10 µM (inactive). For CCCCC1C(=O)CC[C@H]2[C@@H]1CC(=O)[C@@H]2C/C=C\CCCC(=O)O (stereo partly specified), the EC50 was 8.1 µM. In the case of Oc1ccc2ccccc2c1C=Nc1ccc(N2CCOCC2)cc1, the EC50 is reported as > 10 µM (inactive). For O=C(CSc1nc2ccccc2o1)c1cc2ccccc2oc1=O, the EC50 was > 10 µM (inactive). With COC(=O)C(=O)/C=C(\O)c1ccc(C)cc1 the EC50 was 5.88 µM. With CCCCC(=O)Nc1ccc(C(=O)NNC(=S)NC(=O)c2cccs2)cc1 the EC50 was 8.39 µM. For COc1ccccc1-c1c(C)oc2cc(OC(=O)c3ccco3)ccc2c1=O, the EC50 was > 10 µM (inactive). With CCOC(=O)CC1=NN(c2ccccc2)C(=O)/C1=C\c1ccc(OC)cc1OC the EC50 was 8.5 µM. O=C(NC(=S)NNS(=O)(=O)c1ccccc1)c1ccc([N+](=O)[O-])cc1 was tested, and the EC50 was > 10 µM (inactive). In the case of CC1C/C(=C\c2cccnc2)C(=O)/C(=C/c2cccnc2)C1 (stereo unspecified), the EC50 is reported as 4.26 µM. In the case of CC[n+]1c(/C=C2\C=C(C)CC(C)(C)C2)sc2ccccc21, the EC50 is reported as > 10 µM (inactive). Molecule COC(=O)C1=C(C(=O)OC)C(c2ccccc2O)c2sc(=O)[nH]c2S1 (stereo unspecified) has an EC50 of 5.38 µM. For O=C(Nc1ccc(S(=O)(=O)N2CCc3ccccc3C2)cc1)c1ccccc1, the EC50 was > 10 µM (inactive). With CN1OC(c2ccccc2)=C(CO)C1c1ccccc1 (stereo unspecified) the EC50 was > 10 µM (inactive). COc1cc(C(C[N+](=O)[O-])c2c(-c3ccccc3)cc3ccccn23)cc(OC)c1OC (stereo unspecified) was tested, and the EC50 was > 10 µM (inactive). Cc1nc2c(=O)n(C)c(=O)n(C)c2nc1Cl was tested, and the EC50 was 1.72 µM. With COc1ccc(CC(=O)Nc2ccc3c(c2)CCC3)cc1S(=O)(=O)N1CCOCC1 the EC50 was > 10 µM (inactive). CCC(=NCCc1c(C)[nH]c2ccc(C)cc12)C1=C(O)CC(c2ccccc2)CC1=O (stereo unspecified) gave an EC50 of 5.08 µM. With Cn1nnnc1SCCNCC#Cc1ccccc1 the EC50 was > 10 µM (inactive). Nc1cccc2c1C(=O)N(C(=O)c1ccc(Cl)c(S(=O)(=O)N3CCCCCC3)c1)C2=O showed an EC50 of 7.66 µM. For CC1=NN(Cc2ccccc2)C(=O)C1C(c1ccccc1)C(C#N)C#N (stereo unspecified), the EC50 was > 10 µM (inactive).

— PubChem BioAssay AID809 (SRMLSC, 2007)
